The values that follow come from ChEMBL document CHEMBL1137218, “Long hydrocarbon chain ether diols and ether diacids that favorably alter lipid disorders in vivo” (J Med Chem, 2004).

Test [1] concerns Rattus norvegicus. Nature of the test: Blood glucose levels in female obese rats two weeks post treatment at 3 mg/kg oral dose; pretreatment value = 117 mg/dL. In kind it is functional.
The subject of test [2] is Rattus norvegicus. Kind of test: Serum Triglyceride levels in female obese rats one week post treatment at 30 mg/kg oral dose; pretreatment value = 1240 mg/dL. The test is classed as functional.
Test [3] has as its system Rattus norvegicus. Kind of test: Serum Triglyceride levels in female obese rats two weeks post treatment at 10 mg/kg oral dose; pretreatment value = 943 mg/dL. In kind it is functional.
For test [4], the system named is Rattus norvegicus. Kind of test: Blood glucose levels in female obese rats one week post treatment at 10 mg/kg oral dose; pretreatment value = 112 mg/dL. In kind it is functional.
For test [5], the system named is Rattus norvegicus. Kind of test: Blood glucose levels in female obese rats one week post treatment at 30 mg/kg oral dose; pretreatment value = 109 mg/dL. In kind it is functional.
The test system of test [6] is Rattus norvegicus. Nature of the test: Serum Triglyceride levels in female obese rats one week post treatment at 3 mg/kg oral dose; pretreatment value = 769 mg/dL. The test is classed as functional.
The test system of test [7] is Rattus norvegicus. Nature of the test: Serum HDL cholesterol levels in female obese rats one week post treatment at 30 mg/kg oral dose; pretreatment value = 42 mg/dL. In kind it is functional.
Test [8] relates to Rattus norvegicus. Kind of test: Serum Triglyceride levels in female obese rats two weeks post treatment at 100 mg/kg oral dose; pretreatment value = 746 mg/dL. The test is classed as functional.
Test [9] deals with Rattus norvegicus. Nature of the test: Serum Triglyceride levels in female obese rats two weeks post treatment at 30 mg/kg oral dose; pretreatment value = 1240 mg/dL. In kind it is functional.
Test [10] deals with Rattus norvegicus. Kind of test: Serum HDL cholesterol levels in female obese rats one week post treatment at 100 mg/kg oral dose; pretreatment value = 59 mg/dL. The test is classed as functional.
The subject of test [11] is Rattus norvegicus. Kind of test: Blood glucose levels in female obese rats two weeks post treatment at 10 mg/kg oral dose; pretreatment value = 112 mg/dL. In kind it is functional.
Test [12] deals with Rattus norvegicus. Kind of test: Serum HDL cholesterol levels in female obese rats two weeks post treatment at 100 mg/kg oral dose; pretreatment value = 59 mg/dL. In kind it is functional.
For test [13], the system named is Rattus norvegicus. Nature of the test: Insulin levels in female obese rats two weeks post treatment at 100 mg/kg oral dose; pretreatment value = 12.7 ng/mL. The test is classed as functional.
In test [14] the test system is Rattus norvegicus. Kind of test: Serum NEFA levels in female obese rats one week post treatment at 30 mg/kg oral dose; pretreatment value = 1.3 mg/dL. The test is classed as functional.
Test [15] concerns Rattus norvegicus. Kind of test: Serum NEFA levels in female obese rats two weeks post treatment at 3 mg/kg oral dose; pretreatment value = 1.2 mg/dL. The test is classed as functional.
Test [16] has as its system Rattus norvegicus. Nature of the test: Insulin levels in female obese rats one week post treatment at 3 mg/kg oral dose; pretreatment value = 12.9 ng/mL. In kind it is functional.
The subject of test [17] is Rattus norvegicus. Nature of the test: Insulin levels in female obese rats one week post treatment at 10 mg/kg oral dose; pretreatment value = 8.2 ng/mLL. The test is classed as functional.
Test [18] relates to Rattus norvegicus. Nature of the test: Insulin levels in female obese rats two weeks post treatment at 3 mg/kg oral dose; pretreatment value = 12.9 ng/mL. In kind it is functional.
Test [19] deals with Rattus norvegicus. Kind of test: Serum NEFA levels in female obese rats two weeks post treatment at 10 mg/kg oral dose; pretreatment value = 1.2 mg/dL. In kind it is functional.
Test [20] has as its system Rattus norvegicus. Kind of test: Serum NEFA levels in female obese rats two weeks post treatment at 30 mg/kg oral dose; pretreatment value = 1.3 mg/dL. The test is classed as functional.
For test [21], the system named is Rattus norvegicus. Kind of test: Blood glucose levels in female obese rats one week post treatment at 3 mg/kg oral dose; pretreatment value = 117 mg/dL. The test is classed as functional.
Test [22] deals with Rattus norvegicus. Nature of the test: Insulin levels in female obese rats one week post treatment at 100 mg/kg oral dose; pretreatment value = 12.7 ng/mL. In kind it is functional.
The test system of test [23] is Rattus norvegicus. Nature of the test: Serum Non-HDL cholesterol levels in female obese rats one week post treatment at 3 mg/kg oral dose; pretreatment value = 21 mg/dL. In kind it is functional. The method in brief: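 Female obese Zucker fatty rats (10–12 weeks, 400–500 g), once-daily oral gavage in 20% EtOH/80% PEG-200 (v/v) for up to 14 days. Serum drawn after a 6 h fast, pre-dose and at days 7 and 14. Non-HDL cholesterol is serum total cholesterol times the percent area of the non-HDL peaks in a Superose 6HR gel-filtration profile with on-line cholesterol detection. n = 4 per dose.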

Test [24] relates to Rattus norvegicus. Nature of the test: Blood glucose levels in female obese rats two weeks post treatment at 3 mg/kg oral dose; pretreatment value = 115 mg/dL. The test is classed as functional.
In test [25] the test system is Rattus norvegicus. Kind of test: Serum NEFA levels in female obese rats two weeks post treatment at 100 mg/kg oral dose; pretreatment value = 1.2 mg/dL. The test is classed as functional.
Test [26] deals with Rattus norvegicus. Kind of test: Blood glucose levels in female obese rats one week post treatment at 30 mg/kg oral dose; pretreatment value = 106 mg/dL. The test is classed as functional.
In test [27] the test system is Rattus norvegicus. Nature of the test: Serum Triglyceride levels in female obese rats one week post treatment at 3 mg/kg oral dose; pretreatment value = 1111 mg/dL. In kind it is functional.
Test [28] deals with Rattus norvegicus. Nature of the test: Serum HDL cholesterol levels in female obese rats one week post treatment at 3 mg/kg oral dose; pretreatment value = 57 mg/dL. The test is classed as functional.
In test [29] the test system is Rattus norvegicus. Kind of test: Serum HDL cholesterol levels in female obese rats two weeks post treatment at 3 mg/kg oral dose; pretreatment value = 57 mg/dL. In kind it is functional.
Test [30] concerns Rattus norvegicus. Kind of test: Serum HDL cholesterol levels in female obese rats one week post treatment at 100 mg/kg oral dose; pretreatment value = 58 mg/dL. The test is classed as functional.
The subject of test [31] is Rattus norvegicus. Nature of the test: Serum HDL cholesterol levels in female obese rats two weeks post treatment at 10 mg/kg oral dose; pretreatment value = 61 mg/dL. The test is classed as functional.
The subject of test [32] is Rattus norvegicus. Kind of test: Serum Triglyceride levels in female obese rats two weeks post treatment at 100 mg/kg oral dose; pretreatment value = 1068 mg/dL. In kind it is functional.
The subject of test [33] is Rattus norvegicus. Nature of the test: Blood glucose levels in female obese rats two weeks post treatment at 10 mg/kg oral dose; pretreatment value = 110 mg/dL. In kind it is functional.
For test [34], the system named is Rattus norvegicus. Nature of the test: Blood glucose levels in female obese rats two weeks post treatment at 30 mg/kg oral dose; pretreatment value = 106 mg/dL. The test is classed as functional.
The test system of test [35] is Rattus norvegicus. Kind of test: Serum HDL cholesterol levels in female obese rats two weeks post treatment at 100 mg/kg oral dose; pretreatment value = 58 mg/dL. In kind it is functional.
Test [36] relates to Rattus norvegicus. Nature of the test: Insulin levels in female obese rats two weeks post treatment at 3 mg/kg oral dose; pretreatment value = 13.3 ng/mL. The test is classed as functional.
Test [37] relates to Rattus norvegicus. Nature of the test: Serum NEFA levels in female obese rats one week post treatment at 3 mg/kg oral dose; pretreatment value = 1.1 mg/dL. In kind it is functional.
Test [38] relates to Rattus norvegicus. Kind of test: Serum NEFA levels in female obese rats one week post treatment at 10 mg/kg oral dose; pretreatment value = 1.4 mg/dL. The test is classed as functional.
Test [39] concerns Rattus norvegicus. Nature of the test: Serum NEFA levels in female obese rats two weeks post treatment at 3 mg/kg oral dose; pretreatment value = 1.1 mg/dL. In kind it is functional.
For test [40], the system named is Rattus norvegicus. Nature of the test: Serum NEFA levels in female obese rats one week post treatment at 100 mg/kg oral dose; pretreatment value = 1.2 mg/dL. In kind it is functional.
Test [41] deals with Rattus norvegicus. Kind of test: Insulin levels in female obese rats one week post treatment at 3 mg/kg oral dose; pretreatment value = 13.3 ng/mL. In kind it is functional.
Test [42] deals with Rattus norvegicus. Kind of test: Insulin levels in female obese rats one week post treatment at 10 mg/kg oral dose; pretreatment value = 8.8 […]. The test is classed as functional.
The subject of test [43] is Rattus norvegicus. Kind of test: Serum NEFA levels in female obese rats two weeks post treatment at 10 mg/kg oral dose; pretreatment value = 1.4 mg/dL. The test is classed as functional.
The test system of test [44] is Rattus norvegicus. Kind of test: Blood glucose levels in female obese rats one week post treatment at 10 mg/kg oral dose; pretreatment value = 110 mg/dL. In kind it is functional.
Test [45] deals with Rattus norvegicus. Kind of test: Serum Non-HDL cholesterol levels in female obese rats one week post treatment at 10 mg/kg oral dose; pretreatment value = 33 mg/dL.

On to `CC(C)(CO)CCCCOCCCCC(C)(C)CO`, for which the Activity with Rattus norvegicus [1] is 119 mg/dL; with Rattus norvegicus [2], 271 mg/dL; in the test on Rattus norvegicus [3], 706 mg/dL; in the test with Rattus norvegicus [4] it was 110 mg/dL; in the test on Rattus norvegicus [5] it was 140 mg/dL; in the test with Rattus norvegicus [6], 770 mg/dL. The Activity in the test on Rattus norvegicus [7] is 149 mg/dL; in the test with Rattus norvegicus [8], 219 mg/dL; in the test on Rattus norvegicus [9], 324 mg/dL; in the test with Rattus norvegicus [10], 192 mg/dL; with Rattus norvegicus [11], 117 mg/dL; with Rattus norvegicus [12] it was 263 mg/dL. Moreover, the Activity came out at 12.8 ng/mL in the test with Rattus norvegicus [13]; 0.76 mg/dL in the test with Rattus norvegicus [14]; 1.5 mg/dL in the test with Rattus norvegicus [15]; 15.1 ng/mL in the test with Rattus norvegicus [16]; 8.9 ng/mL in the test on Rattus norvegicus [17]; 9.9 ng/mL in the test on Rattus norvegicus [18]. In addition, the Activity in the test on Rattus norvegicus [19] was 1.1 mg/dL; with Rattus norvegicus [20], 0.75 mg/dL; in the test with Rattus norvegicus [21], 114 mg/dL; in the test on Rattus norvegicus [22] it was 14.5 ng/mL; in the test on Rattus norvegicus [23] it was 26 mg/dL.

Consider `CC(C)(CO)CCCCCOCCCCCC(C)(C)CO`, for which the Activity was 114 mg/dL in the test with Rattus norvegicus [24]; 0.7 mg/dL with Rattus norvegicus [25]; 113 mg/dL in the test on Rattus norvegicus [26]; 1031 mg/dL in the test on Rattus norvegicus [27]; 55 mg/dL in the test on Rattus norvegicus [28]; 56 mg/dL in the test on Rattus norvegicus [29]. Also, the Activity was determined as 115 mg/dL in the test on Rattus norvegicus [30]; 110 mg/dL in the test with Rattus norvegicus [31]; 167 mg/dL in the test with Rattus norvegicus [32]; 119 mg/dL with Rattus norvegicus [33]; 141 mg/dL in the test on Rattus norvegicus [34]; 134 mg/dL in the test on Rattus norvegicus [35]. The Activity in the test with Rattus norvegicus [36] came to 11.4 ng/mL; with Rattus norvegicus [37], 1.3 mg/dL; with Rattus norvegicus [38], 1.3 mg/dL; with Rattus norvegicus [39], 1.5 mg/dL; in the test on Rattus norvegicus [40], 1.2 mg/dL; in the test on Rattus norvegicus [41] it was 12.2 ng/mL. For the same compound, the Activity in the test on Rattus norvegicus [42] turned out to be 14.8 ng/mL; with Rattus norvegicus [43], 1.5 mg/dL; in the test with Rattus norvegicus [44] it was 100 mg/dL; in the test with Rattus norvegicus [45], 40 mg/dL.
